Test results reported in article PMC6745243 (Bioorganic & medicinal chemistry letters, 2019).
Where “and” joins values, the source holds several entries; their conditions need not be identical. Equal entries are not always repeated. Where two headings read alike, the source gives them in different places.

Legend:
[1] = Aqueous solubility; type: physicochemical
[2] = Mouse; ref Ghoshal, et al. Mol Metab. 2016; cited from earlier work
[3] = system: IP6K family; conditions: cited from earlier work
[4] = Human; ref Ghoshal, et al. Mol Metab. 2016; cited from earlier work
[5] = molecular target: T1, IP6K3 (Homo sapiens, UniProt Q96PC2); test: ADP-Glo Max assay, purified IP6K3; type: biochemical; conditions: IP6K3 over IP6K1
T1 sequence (Q96PC2 1-410): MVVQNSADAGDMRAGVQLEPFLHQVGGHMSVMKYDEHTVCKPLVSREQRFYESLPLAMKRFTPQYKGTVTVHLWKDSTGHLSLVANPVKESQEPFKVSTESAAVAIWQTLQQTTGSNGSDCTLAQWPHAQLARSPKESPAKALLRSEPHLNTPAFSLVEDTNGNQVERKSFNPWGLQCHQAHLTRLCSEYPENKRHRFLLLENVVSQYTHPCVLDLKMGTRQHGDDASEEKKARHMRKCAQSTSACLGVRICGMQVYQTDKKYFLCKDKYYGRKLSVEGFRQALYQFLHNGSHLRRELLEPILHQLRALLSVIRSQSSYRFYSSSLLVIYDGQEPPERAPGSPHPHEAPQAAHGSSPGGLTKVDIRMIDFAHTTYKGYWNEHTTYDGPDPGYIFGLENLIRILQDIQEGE

[6] = molecular target: T2, IP6K2 (Homo sapiens, UniProt Q9UHH9); test: ADP-Glo Max assay, purified IP6K2; type: biochemical; conditions: IP6K2 over IP6K1
T2 sequence (Q9UHH9 1-426): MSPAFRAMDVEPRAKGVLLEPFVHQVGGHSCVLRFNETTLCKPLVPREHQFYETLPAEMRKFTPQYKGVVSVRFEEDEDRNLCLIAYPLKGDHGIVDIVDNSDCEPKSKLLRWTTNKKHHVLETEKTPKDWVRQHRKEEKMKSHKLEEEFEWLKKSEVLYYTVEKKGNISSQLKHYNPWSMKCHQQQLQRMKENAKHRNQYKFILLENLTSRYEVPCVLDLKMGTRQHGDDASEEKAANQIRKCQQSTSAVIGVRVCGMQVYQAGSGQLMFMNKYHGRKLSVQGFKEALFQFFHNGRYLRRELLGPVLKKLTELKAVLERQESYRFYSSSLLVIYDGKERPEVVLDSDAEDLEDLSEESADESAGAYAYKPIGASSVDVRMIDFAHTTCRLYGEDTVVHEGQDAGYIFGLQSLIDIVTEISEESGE

[7] = system: 58 kinases (diversity panel); test: Off-target kinase diversity panel at Eurofins; type: biochemical; conditions: 10μM, 58 kinases tested
Procedure, shortened: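 Kinase panel included metabolically important enzymes, among them GSK3β, AKT, mTOR and PI3K.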

Structure (SMILES)	Solubility ([1]; 2% DMSO)	Solubility ([1]; aqueous buffers)	Microsome stability (t1/2) [2]	IP6K selectivity ([3]; between IP6K isoforms, ref Padmanabhan, et al. J Biol Chem 2009)	Potency against the IP6K family [3]	Microsome stability (t1/2) [4]	Selectivity (Ki/Ki IP6K1) [5] [fold]	Selectivity (Ki/Ki IP6K1) [6]	Number of kinases not significantly inhibited (inactive) [7] [kinases]	Number of kinases potently inhibited ([7]; 3 of RAF/MAPK pathway and casein kinase γ) [kinases]
O=[N+]([O-])c1ccc(CNc2nc(NCc3cccc(C(F)(F)F)c3)nc3[nH]cnc23)cc1 [Compound 1, N2-(m-trifluorobenzyl)-N6-(p-nitrobenzyl) purine]	Mostly insoluble in 2% DMSO	sparingly soluble	Mouse 9 min ^**	Not selective ^*	low micromolar potency	Human 32 min ^**	–	–	–	–
COc1ccc2c(CCNc3nc(NCc4ccc(=O)[nH]c4)c4nc[nH]c4n3)c[nH]c2c1 [Compound 24]	–	–	–	–	–	–	~50	~ 25 fold and 25 fold	54	4
